This note sets out measurements from ChEMBL document CHEMBL5653631, “A Potent and Selective ULK1 Inhibitor Suppresses Autophagy and Sensitizes Cancer Cells to Nutrient Stress” (iScience, 2018).

Test [1] addresses Protein kinase C beta type (Homo sapiens) (UniProt P05771). The experiment in a line: Inhibition of human recombinant PKCb at 15 nM related to control ULK1.
The target of test [2] is T1, TGF-beta receptor type-1 (Homo sapiens) (UniProt P36897).
T1 sequence (whole entry): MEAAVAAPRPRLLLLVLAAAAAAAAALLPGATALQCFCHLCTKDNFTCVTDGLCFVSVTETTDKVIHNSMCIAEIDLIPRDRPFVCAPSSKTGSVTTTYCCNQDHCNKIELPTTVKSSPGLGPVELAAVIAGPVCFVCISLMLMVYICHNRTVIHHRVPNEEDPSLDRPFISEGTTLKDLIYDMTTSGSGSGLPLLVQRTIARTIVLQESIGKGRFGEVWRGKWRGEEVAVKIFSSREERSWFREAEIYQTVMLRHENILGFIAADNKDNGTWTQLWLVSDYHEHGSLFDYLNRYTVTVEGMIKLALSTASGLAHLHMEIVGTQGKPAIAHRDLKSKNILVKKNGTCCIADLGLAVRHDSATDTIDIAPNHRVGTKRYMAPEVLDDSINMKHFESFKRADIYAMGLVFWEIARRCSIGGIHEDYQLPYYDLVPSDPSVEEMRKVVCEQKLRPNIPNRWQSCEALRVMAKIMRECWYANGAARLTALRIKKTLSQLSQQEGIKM
Briefly: Inhibition of human recombinant TGFbR1 at 15 nM in presence of ATP by radiometric assay relative to control.

The target of test [3] is T2, Activin receptor type-1B (Homo sapiens) (UniProt P36896).
T2 sequence (whole entry): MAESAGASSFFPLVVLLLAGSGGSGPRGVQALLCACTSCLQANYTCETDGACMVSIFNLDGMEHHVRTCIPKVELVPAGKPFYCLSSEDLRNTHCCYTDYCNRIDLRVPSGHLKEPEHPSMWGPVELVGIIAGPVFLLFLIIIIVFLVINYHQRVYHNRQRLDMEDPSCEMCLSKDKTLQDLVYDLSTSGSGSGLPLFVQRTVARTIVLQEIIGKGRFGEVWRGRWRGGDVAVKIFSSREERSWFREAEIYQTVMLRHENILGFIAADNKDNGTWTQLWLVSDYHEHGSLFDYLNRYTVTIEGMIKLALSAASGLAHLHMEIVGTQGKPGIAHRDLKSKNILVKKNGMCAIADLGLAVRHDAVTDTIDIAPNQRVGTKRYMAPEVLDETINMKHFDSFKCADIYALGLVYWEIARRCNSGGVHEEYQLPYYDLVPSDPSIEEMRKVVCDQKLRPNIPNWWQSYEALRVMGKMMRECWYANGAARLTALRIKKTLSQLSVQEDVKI
The experiment in a line: Inhibition of human recombinant ALK4 at 15 nM in presence of ATP by radiometric assay relative to control. The essentials:
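Panel of 327 recombinant human kinases, each assayed in vitro by radiometric activity assay in duplicate at a single inhibitor concentration per compound, chosen with reference to its ULK1 inhibition. Activity remaining was expressed as percent of vehicle control, and percent inhibition was calculated as 100 minus percent activity remaining.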

In test [4] the target is T3, Serine/threonine-protein kinase D3 (Homo sapiens) (UniProt O94806).
T3 sequence (whole entry): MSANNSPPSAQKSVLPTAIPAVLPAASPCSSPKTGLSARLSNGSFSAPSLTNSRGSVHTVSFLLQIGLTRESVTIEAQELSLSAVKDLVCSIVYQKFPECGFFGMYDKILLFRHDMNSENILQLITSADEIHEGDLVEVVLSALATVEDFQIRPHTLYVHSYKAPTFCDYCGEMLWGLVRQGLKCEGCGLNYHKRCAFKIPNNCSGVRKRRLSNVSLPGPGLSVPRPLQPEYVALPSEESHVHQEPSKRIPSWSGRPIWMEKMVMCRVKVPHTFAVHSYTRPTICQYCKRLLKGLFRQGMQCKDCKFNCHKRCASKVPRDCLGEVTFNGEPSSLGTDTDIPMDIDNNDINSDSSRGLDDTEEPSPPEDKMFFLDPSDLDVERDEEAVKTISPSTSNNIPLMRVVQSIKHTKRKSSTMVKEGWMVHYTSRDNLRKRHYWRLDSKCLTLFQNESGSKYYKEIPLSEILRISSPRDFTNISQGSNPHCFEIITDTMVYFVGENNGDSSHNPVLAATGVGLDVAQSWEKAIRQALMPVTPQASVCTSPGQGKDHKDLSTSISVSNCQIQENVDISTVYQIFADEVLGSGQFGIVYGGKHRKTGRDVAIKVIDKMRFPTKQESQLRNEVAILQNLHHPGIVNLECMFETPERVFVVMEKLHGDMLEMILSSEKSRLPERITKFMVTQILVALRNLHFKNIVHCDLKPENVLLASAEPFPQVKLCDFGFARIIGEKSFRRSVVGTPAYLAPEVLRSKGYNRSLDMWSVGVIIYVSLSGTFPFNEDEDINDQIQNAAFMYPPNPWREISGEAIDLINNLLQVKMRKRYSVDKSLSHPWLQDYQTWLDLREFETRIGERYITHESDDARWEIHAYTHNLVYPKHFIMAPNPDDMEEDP
The experiment in a line: Inhibition of human recombinant PKD3 at 15 nM in presence of ATP by radiometric assay relative to control.

The target in test [5] is Serine/threonine-protein kinase PAK 2 (Homo sapiens) (UniProt Q13177). Briefly: Inhibition of human recombinant PAK2 at 15 nM in presence of ATP by radiometric assay relative to control.
For test [6], the target named is T4, Serine/threonine-protein kinase DCLK3 (Homo sapiens) (UniProt Q9C098).
T4 sequence (whole entry): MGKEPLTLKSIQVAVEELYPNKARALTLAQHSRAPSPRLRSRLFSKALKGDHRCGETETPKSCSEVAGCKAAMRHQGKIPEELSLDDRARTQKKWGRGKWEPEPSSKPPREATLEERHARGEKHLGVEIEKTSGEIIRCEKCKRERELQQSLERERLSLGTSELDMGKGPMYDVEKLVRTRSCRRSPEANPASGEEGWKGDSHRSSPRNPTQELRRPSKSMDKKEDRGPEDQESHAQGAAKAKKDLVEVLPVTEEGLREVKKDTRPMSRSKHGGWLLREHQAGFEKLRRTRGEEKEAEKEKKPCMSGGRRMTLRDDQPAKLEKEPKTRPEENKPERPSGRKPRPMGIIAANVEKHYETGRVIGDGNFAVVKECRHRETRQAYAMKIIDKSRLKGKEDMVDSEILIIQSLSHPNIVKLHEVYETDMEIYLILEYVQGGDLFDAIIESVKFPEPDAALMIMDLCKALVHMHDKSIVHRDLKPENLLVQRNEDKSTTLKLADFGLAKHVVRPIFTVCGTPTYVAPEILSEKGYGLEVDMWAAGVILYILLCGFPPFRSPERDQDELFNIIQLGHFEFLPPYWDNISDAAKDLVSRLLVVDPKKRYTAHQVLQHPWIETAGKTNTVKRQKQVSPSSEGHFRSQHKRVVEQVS
The experiment in a line: Inhibition of human recombinant DCAMKL3 at 500 nM in presence of ATP by radiometric assay relative to control.

Protein kinase C beta type (Homo sapiens), sequence (P05771 2-671 limits assumed): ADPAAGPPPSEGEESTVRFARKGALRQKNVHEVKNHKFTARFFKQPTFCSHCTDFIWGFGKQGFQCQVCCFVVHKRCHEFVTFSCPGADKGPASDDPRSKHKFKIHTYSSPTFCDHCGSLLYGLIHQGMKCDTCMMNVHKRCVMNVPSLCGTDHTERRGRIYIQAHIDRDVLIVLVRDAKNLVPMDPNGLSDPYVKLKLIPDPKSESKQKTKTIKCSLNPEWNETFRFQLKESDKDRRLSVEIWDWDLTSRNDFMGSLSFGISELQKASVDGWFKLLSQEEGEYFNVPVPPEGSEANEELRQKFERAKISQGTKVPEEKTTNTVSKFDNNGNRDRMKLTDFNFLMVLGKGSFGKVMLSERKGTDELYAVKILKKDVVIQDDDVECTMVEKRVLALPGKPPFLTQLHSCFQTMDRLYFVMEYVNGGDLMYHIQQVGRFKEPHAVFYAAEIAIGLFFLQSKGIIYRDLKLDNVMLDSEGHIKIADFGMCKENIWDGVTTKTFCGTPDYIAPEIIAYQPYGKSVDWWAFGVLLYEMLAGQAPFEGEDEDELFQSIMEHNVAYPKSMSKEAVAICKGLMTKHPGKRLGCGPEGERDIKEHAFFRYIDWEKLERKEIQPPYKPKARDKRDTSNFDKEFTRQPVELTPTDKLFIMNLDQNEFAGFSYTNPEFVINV
Serine/threonine-protein kinase PAK 2 (Homo sapiens), sequence (Q13177 whole entry): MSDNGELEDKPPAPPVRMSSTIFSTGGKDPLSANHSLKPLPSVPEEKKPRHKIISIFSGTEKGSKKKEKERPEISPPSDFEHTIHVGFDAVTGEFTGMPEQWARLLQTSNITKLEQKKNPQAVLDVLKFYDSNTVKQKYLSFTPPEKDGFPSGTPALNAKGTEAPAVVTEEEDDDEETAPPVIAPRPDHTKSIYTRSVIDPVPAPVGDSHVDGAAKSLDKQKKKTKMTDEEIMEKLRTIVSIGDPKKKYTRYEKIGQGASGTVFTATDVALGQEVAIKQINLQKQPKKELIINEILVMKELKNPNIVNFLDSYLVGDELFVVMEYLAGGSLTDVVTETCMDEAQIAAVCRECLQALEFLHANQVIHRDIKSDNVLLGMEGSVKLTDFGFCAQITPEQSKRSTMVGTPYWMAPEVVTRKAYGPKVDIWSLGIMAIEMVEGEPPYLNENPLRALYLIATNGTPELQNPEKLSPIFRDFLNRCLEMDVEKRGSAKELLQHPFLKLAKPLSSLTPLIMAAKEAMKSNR

On to `CC(C)[C@H](NC(=O)c1cc(-c2cnn3cc(-c4ccc(OCCN5CCCCC5)cc4)cnc23)cs1)C(F)(F)F`, for which the fold change (FC) in test [1] amounted to 0. Also, the inhibition was found to be 4% in test [2], 20% in test [3], 7% in test [4] and 0% in test [5].

In the case of `CNC(=O)c1ccccc1Oc1nc(Nc2cc(OC)c(OC)c(OC)c2)ncc1Br`, the inhibition in test [6] was found to be 0%.
